Consider four molecules from ChEMBL document CHEMBL1146746, “Propargylic sulfones possessing a 2-nitroimidazole function: novel hypoxic-cell radiosensitizers with intracellular non-protein thiol depletion ability” (Bioorg Med Chem Lett, 2004).

Data set [1] in a line: Second order rate constant was determined for the reaction of compound with GSH in phosphate buffer at a pH of 8.5. In short, it runs like this: (§1)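 Test compound and GSH reacted in phosphate buffer at 37 °C, pH 7.5 for lines 2 and 3 and pH 8.5 for line 4. Aliquots were taken at set times and quenched into phosphate buffer containing 0.2 mM Ellman's reagent (DTNB). Unreacted GSH was measured by UV absorbance at 412 nm. Second-order rate constant k₂ for nucleophilic GSH addition is given in mM⁻¹ h⁻¹.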

The nature of data set [2]: Partition coefficient in octanol to water system. In kind it is physicochemical.
Data set [3] is described as follows: Second order rate constant was determined for the reaction of compound with GSH in phosphate buffer at a pH of 7.5. In short, it runs like this: as §1
Data set [4] is described as follows: Second order rate constant determined for the reaction of compound with GSH in phosphate buffer at a pH of 7.5. In outline:
as §1

Regarding `CC(=O)OC(CC#CCSc1ccc([N+](=O)[O-])cc1)Cn1ccnc1[N+](=O)[O-]` (stereo not given), the k2 in data set [1] is 0.8 m M-1 hr-1.

In data set [2], `CC(=O)OC(CC#CCS(=O)(=O)c1ccccc1)Cn1ccnc1[N+](=O)[O-]` (stereo not given) registered a Po/w of 22.2. For the same molecule, the figures for the k2 in data set [3] and in data set [1] were 0.2 m M-1 hr-1 and 0.7 m M-1 hr-1, respectively.

The molecule `O=C(O)CCC(=O)OC(CC#CCS(=O)(=O)c1ccc([N+](=O)[O-])cc1)Cn1ccnc1[N+](=O)[O-]` (stereo not given) registered a Po/w in data set [2] of 2.2. Besides, the k2 was 1.1 m M-1 hr-1 in data set [3] and 8.6 m M-1 hr-1 in data set [1].

The molecule `CC(=O)OC(CC#CCS(=O)(=O)c1ccc([N+](=O)[O-])cc1)Cn1ccnc1[N+](=O)[O-]` (stereo not given) gave a Po/w in data set [2] of 15. Moreover, the results for the k2 in data set [4] and in data set [1] were 3 m M-1 hr-1 and 17 m M-1 hr-1, respectively.
